According to ChEMBL document CHEMBL4477235, “Evolution of a Novel, Orally Bioavailable Series of PI3Kδ Inhibitors from an Inhaled Lead for the Treatment of Respiratory Disease” (J Med Chem, 2016):
pIC50: −log10 of the molar value. ≈ marks a conversion by molar mass, not a printed value. Calls of active or inactive are those of the source. No cut-off for these calls is given here.

Legend:
[1] = Half life in Brown Norway rat acute OVA model of TH2-driven lung inflammation at 9 mg/kg, po pretreated for 30 mins followed by OVA challenge; assay type: ADME, organism-based; details: in vivo
Albumin = Albumin (Homo sapiens, UniProt P02768); experiment: Binding affinity to human serum albumin by HPLC analysis; assay type: ADME; details: read-out: PB (converted)
[2] = Clearance in human liver microsomes at 0.5 uM measured up to 30 mins by LC-MS/MS analysis; assay type: ADME, Microsome; details: 0.5 h
[3] = Clearance in Sprague-Dawley rat at 1 mg/kg, iv measured up to 7 hrs by LC-MS/MS analysis relative to liver blood flow; assay type: ADME, organism-based; details: in vivo
Method in brief: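 Male Sprague Dawley rats (n = 2/route), intravenous dose as a solution in DMSO/PEG200/water (5:45:50 v/v/v) at 2 mL/kg. Serial tail-vein blood sampling over 0–7 h. LC–MS/MS quantification of parent. Noncompartmental analysis.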

[4] = Kinetic solubility in phosphate buffered saline at pH 7.4 after 1 hr by chemiluminescent nitrogen detection method; assay type: physicochemical; details: read-out: Kinetic_solubility
Method in brief: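 The sample was then filtered, and the filtrate was quantified by calibrated flow-injection chemiluminescent nitrogen detection. Standard error was ±30 µM, and the upper limit was 500 µM from the 10 mM stock.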

[5] = molecular target: Epidermal growth factor receptor (Homo sapiens, UniProt P00533); experiment: Inhibition of EGFR (unknown origin)
[6] = molecular target: Tyrosine-protein kinase JAK2 (Homo sapiens, UniProt O60674); experiment: Inhibition of JAK2 (unknown origin)
[7] = Clearance in mouse liver microsomes at 0.5 uM measured up to 30 mins by LC-MS/MS analysis; assay type: ADME, Microsome; details: 0.5 h
[8] = molecular target: Inhibitor of nuclear factor kappa-B kinase subunit beta (Homo sapiens, UniProt O14920); experiment: Inhibition of IKK2 (unknown origin)
[9] = Fraction unbound in Wistar Han rat at 1 mg/kg after 1 hr by HPLC analysis; assay type: ADME, organism-based; details: in vivo
Method in brief: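 Unbound concentration at 1 h post-dose estimated by an internal algorithm from binding to HPLC columns coated with HSA and α-glycoprotein.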

Sphingosine kinase 1 = Sphingosine kinase 1 (Homo sapiens, UniProt Q9NYA1); experiment: Inhibition of SPHK1 (unknown origin)
Rattus norvegicus = experiment: Anti-inflammatory activity in Brown Norway rat acute OVA model of TH2-driven lung inflammation assessed as protection against eosinophil recruitment in bronchoalveolar lavage fluid at 9 mg/kg, po pretreated for 30 mins followed by OVA challenge by DAPI staining based flow cytometry; assay type: functional, organism-based
Method in brief: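 Male Brown Norway rats (250–300 g) sensitized i.p. with 10 μg OVA plus 20 mg Al(OH)₃ on days 1 and 7. Oral compound given 30 min before intratracheal OVA challenge on day 21 or 28, under isoflurane. BAL taken 48 h post-challenge. Leucocytes counted by flow cytometry, gated on FSC/SSC, with DAPI+ dead cells excluded.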

Aurora kinase B = Aurora kinase B (Homo sapiens, UniProt Q96GD4); experiment: Inhibition of Aurora B (unknown origin)
[10] = molecular target: Rho-associated protein kinase 1 (Homo sapiens, UniProt Q13464); experiment: Inhibition of ROCK1 (unknown origin)
Aurora kinase A = Aurora kinase A (Homo sapiens, UniProt O14965); experiment: Inhibition of Aurora A (unknown origin)
[11] = molecular target: Tyrosine-protein kinase JAK3 (Homo sapiens, UniProt P52333); experiment: Inhibition of JAK3 (unknown origin)
Chain of Tyrosine-protein kinase JAK3 (P52333 whole entry): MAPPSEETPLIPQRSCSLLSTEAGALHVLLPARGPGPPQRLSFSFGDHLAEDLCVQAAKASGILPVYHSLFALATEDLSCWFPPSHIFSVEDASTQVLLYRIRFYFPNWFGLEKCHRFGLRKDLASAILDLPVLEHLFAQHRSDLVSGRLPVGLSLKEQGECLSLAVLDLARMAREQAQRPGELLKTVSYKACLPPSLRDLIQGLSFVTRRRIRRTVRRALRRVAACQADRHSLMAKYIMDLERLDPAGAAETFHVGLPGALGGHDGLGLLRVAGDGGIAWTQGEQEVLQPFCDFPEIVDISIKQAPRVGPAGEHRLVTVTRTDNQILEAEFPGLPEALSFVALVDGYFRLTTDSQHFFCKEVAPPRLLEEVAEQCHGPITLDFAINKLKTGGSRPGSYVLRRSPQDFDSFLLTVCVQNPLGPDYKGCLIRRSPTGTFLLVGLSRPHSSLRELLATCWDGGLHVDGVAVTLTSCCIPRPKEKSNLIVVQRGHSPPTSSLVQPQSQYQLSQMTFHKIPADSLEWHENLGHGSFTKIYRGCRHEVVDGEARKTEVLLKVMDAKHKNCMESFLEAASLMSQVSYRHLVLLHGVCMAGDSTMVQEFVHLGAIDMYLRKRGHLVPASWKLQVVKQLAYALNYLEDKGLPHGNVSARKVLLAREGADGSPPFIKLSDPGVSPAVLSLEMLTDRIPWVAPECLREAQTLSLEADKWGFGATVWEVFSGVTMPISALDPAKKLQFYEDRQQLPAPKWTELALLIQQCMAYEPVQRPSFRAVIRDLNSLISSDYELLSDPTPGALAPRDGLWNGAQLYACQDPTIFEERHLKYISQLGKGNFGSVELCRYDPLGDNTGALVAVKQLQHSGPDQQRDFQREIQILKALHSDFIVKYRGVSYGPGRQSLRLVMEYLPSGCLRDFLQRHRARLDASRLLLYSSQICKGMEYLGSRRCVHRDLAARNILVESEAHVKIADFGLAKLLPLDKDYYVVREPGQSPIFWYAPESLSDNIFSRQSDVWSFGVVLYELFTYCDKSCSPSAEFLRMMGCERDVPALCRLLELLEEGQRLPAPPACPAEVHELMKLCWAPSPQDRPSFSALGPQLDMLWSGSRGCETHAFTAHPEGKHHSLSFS

Chain of Sphingosine kinase 1 (Q9NYA1 whole entry): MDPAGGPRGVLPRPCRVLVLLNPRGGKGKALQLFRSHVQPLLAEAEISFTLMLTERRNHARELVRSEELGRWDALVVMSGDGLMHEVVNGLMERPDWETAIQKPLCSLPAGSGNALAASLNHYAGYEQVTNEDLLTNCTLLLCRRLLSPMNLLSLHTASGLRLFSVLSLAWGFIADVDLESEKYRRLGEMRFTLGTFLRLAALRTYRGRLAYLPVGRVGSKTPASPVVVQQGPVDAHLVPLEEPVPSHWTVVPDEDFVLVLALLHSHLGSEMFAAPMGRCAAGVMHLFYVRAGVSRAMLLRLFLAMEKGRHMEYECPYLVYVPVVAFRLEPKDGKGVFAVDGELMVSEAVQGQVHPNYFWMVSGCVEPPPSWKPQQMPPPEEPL
Chain of Albumin (P02768 whole entry): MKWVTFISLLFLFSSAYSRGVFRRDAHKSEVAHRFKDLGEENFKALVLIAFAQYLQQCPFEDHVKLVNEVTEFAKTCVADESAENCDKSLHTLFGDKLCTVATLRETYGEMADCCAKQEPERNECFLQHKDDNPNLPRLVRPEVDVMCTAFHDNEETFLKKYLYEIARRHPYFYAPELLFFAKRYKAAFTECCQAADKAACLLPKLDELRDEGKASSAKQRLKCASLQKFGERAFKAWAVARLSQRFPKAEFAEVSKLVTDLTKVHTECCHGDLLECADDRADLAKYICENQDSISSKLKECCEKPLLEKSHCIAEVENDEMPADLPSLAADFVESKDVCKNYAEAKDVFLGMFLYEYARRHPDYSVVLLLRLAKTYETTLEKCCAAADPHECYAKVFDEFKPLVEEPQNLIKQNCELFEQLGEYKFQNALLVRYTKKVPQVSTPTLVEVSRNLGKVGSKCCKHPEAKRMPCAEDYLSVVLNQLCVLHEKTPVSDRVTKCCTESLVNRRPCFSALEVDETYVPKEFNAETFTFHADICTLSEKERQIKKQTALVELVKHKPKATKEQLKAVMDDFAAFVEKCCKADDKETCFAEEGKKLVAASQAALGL
Chain of Rho-associated protein kinase 1 (Q13464 whole entry): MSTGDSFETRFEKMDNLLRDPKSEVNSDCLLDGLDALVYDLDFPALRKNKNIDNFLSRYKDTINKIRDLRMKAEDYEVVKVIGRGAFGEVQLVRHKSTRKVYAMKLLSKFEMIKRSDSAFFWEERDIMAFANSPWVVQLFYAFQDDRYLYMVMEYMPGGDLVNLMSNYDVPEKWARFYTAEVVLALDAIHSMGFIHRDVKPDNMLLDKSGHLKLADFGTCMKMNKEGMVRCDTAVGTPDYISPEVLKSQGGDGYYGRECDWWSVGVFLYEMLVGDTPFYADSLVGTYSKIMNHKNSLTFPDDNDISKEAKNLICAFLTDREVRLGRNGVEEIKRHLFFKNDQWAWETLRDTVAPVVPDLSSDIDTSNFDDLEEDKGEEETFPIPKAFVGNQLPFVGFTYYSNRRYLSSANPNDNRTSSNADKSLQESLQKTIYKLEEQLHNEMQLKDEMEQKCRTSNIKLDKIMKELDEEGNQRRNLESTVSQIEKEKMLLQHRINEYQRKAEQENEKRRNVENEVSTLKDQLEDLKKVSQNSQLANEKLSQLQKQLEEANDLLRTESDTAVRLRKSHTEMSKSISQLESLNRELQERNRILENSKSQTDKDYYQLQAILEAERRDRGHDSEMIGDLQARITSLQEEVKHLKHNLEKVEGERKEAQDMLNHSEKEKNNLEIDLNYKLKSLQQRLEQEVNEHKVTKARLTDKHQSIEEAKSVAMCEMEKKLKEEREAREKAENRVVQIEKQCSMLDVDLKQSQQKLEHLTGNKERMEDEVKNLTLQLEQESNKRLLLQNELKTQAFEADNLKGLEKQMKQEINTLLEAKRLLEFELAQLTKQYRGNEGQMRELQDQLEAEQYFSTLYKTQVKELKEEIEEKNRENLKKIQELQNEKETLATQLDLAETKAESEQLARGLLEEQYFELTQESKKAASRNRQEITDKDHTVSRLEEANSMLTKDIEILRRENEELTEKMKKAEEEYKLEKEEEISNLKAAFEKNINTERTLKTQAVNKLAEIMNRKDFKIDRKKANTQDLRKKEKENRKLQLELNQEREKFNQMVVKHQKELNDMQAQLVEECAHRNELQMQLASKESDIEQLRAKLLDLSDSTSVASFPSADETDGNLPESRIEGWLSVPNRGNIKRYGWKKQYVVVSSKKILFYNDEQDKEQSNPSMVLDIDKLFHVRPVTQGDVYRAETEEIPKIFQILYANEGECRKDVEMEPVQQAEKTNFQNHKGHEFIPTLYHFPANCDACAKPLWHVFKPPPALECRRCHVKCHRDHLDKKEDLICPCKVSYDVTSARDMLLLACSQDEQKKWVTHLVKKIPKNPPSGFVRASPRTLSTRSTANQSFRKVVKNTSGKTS
Chain of Inhibitor of nuclear factor kappa-B kinase subunit beta (O14920 whole entry): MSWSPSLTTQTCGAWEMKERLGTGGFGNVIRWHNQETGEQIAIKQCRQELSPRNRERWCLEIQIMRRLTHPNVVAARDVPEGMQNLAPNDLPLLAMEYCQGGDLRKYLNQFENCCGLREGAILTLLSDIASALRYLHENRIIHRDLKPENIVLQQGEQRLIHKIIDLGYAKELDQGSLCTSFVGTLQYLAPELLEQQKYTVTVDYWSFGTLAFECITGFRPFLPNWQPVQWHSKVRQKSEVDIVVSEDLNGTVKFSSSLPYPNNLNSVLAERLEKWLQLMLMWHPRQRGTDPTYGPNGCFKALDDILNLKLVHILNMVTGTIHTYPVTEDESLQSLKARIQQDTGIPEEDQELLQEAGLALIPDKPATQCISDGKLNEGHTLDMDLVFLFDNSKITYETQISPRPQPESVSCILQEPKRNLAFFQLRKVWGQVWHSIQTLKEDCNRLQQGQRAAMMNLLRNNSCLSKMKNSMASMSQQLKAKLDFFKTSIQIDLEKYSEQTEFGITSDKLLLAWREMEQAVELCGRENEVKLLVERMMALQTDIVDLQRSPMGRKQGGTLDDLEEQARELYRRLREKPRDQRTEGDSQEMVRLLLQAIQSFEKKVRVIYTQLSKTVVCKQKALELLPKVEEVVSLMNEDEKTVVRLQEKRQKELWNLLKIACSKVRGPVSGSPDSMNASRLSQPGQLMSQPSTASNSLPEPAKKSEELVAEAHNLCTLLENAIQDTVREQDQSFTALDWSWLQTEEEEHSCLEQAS
Chain of Aurora kinase A (O14965 whole entry): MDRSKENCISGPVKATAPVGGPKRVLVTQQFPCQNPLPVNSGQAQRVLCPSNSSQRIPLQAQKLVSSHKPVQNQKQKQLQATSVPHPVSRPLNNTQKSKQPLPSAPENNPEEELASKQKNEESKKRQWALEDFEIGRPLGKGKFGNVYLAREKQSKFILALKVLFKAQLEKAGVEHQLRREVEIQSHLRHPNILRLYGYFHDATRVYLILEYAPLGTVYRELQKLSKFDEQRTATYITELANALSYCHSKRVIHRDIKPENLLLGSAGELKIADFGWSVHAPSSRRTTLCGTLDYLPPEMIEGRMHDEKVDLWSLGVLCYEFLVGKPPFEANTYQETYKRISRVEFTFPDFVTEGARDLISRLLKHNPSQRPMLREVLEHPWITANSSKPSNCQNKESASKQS
Chain of Aurora kinase B (Q96GD4 whole entry): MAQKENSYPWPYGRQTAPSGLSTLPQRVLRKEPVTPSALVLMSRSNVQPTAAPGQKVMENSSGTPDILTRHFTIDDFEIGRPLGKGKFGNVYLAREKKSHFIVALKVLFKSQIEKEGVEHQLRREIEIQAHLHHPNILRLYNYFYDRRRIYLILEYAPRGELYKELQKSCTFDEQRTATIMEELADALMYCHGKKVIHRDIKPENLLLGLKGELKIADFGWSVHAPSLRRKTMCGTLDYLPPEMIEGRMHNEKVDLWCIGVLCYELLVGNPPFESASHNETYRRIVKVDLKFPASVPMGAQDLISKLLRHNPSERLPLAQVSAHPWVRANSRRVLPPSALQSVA

SMILES: COc1ncc(-c2cc3c(c(NC(=O)CN4CCOCC4)c2)COC3)cc1NS(C)(=O)=O
- half-life [1]: 6.8 h
- fraction unbound (Albumin): 0.36
- CLH [2]: < 0.5 mL/min/g
- CL [3]: < 20%
- solubility kinetic at 1 h [4]: 185 µg/mL (≈ 400 µM)
- pIC50 [5]: < 5.00
- pIC50 [6]: < 5.00
- CLH [7]: < 0.5 mL/min/g
- pIC50 [8]: < 5.00
- Drug uptake(free) [9]: 0.089 µM
- pIC50 (Sphingosine kinase 1): < 5.00
- Activity (Rattus norvegicus): inactive
- pIC50 (Aurora kinase B): < 5.00
- pIC50 [10]: < 5.00
- pIC50 (Aurora kinase A): < 5.00
- pIC50 [11]: < 5.00
